Data taken from ChEMBL document CHEMBL3232919, “Imidazol-1-ylethylindazole voltage-gated sodium channel ligands are neuroprotective during optic neuritis in a mouse model of multiple sclerosis” (J Med Chem, 2014).

Key:
[1] = species: Rattus norvegicus; test: Neuroprotective activity in oxygen/glucose deprivation-induced Wistar rat hippocampal slice assessed as inhibition of cell death by measuring ATP level; assay type: functional
[2] = species: Rattus norvegicus; test: Neuroprotective activity in oxygen/glucose deprivation-induced Wistar rat hippocampal slice assessed as inhibition of cell death by measuring ATP level at 50 uM; assay type: functional
[3] = Displacement of [3H]sipatrigine from Wistar rat brain synaptosomes voltage-gated sodium channel by liquid scintillation counting; assay type: subcellular
[4] = Metabolic stability in rat liver microsomes assessed as drug turnover at 1 uM at 40 mins by LC-MS/MS analysis; assay type: ADME; settings: read-out: Drug metabolism
Procedure, shortened: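 Compound at 1 μM was incubated (n=2) with pooled rat liver microsomes (0.25 mg protein/ml) at 37°C for 0 and 40 min. Reactions were stopped with acetonitrile containing an internal standard, and parent disappearance was measured by LC-MS/MS. Percentage turnover was taken from peak heights relative to the zero-time samples.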

[5] = species: Rattus norvegicus; test: Neuroprotective activity in oxygen/glucose deprivation-induced Wistar rat hippocampal slice assessed as inhibition of cell death by measuring ATP level at 3 uM; assay type: functional
[6] = species: Rattus norvegicus; test: Neuroprotective activity in oxygen/glucose deprivation-induced Wistar rat hippocampal slice assessed as inhibition of cell death by measuring ATP level at 30 uM normalized to tetrodotoxin; assay type: functional
[7] = species: Rattus norvegicus; settings: Wistar, 1 uM

Structure (SMILES)	inhibition at 50 µM [2] [%]	IC50 [3] [µM]	further results
O=S(=O)(NCc1noc(-c2c3ccccc3nn2CCn2ccnc2)n1)c1ccccc1	38	1.7	EC50 [1]: 29.5 µM; metabolised at 40 min, 1 µM [4]: 97%
CN1CCN(c2ncc(-c3cc(Cl)cc(Cl)c3Cl)c(N)n2)CC1 [SIPATRIGINE]	–	–	inhibition at 3 µM [5]: 93%
COc1cccc(S(=O)(=O)NCc2noc(-c3nn(CCn4ccnc4)c4ccccc34)n2)c1OC	37	> 500	–
COc1ccccc1C(=O)NCc1noc(-c2c3ccccc3nn2CCn2ccnc2)n1	54	7.1	–
O=S(=O)(NCc1noc(-c2nn(CCn3ccnc3)c3ccccc23)n1)c1cccc(C(F)(F)F)c1	38	2.1	–
O=C(NCc1noc(-c2c3ccccc3nn2CCn2ccnc2)n1)c1cccc(F)c1F	2	3.6	–
Nc1nnc(-c2cccc(Cl)c2Cl)c(N)n1 [LAMOTRIGINE]	–	–	inhibition (INH) [6]: 33%
CC(=O)Nc1ccc(S(=O)(=O)NCc2noc(-c3c4ccccc4nn3CCn3ccnc3)n2)cc1	25	17	metabolised at 40 min, 1 µM [4]: 54%
Cc1cc(C(=O)NCc2noc(-c3c4ccccc4nn3CCn3ccnc3)n2)ccc1[N+](=O)[O-]	43	1.7	–
Cc1oncc1Cn1nc(-c2nc(CNC(=O)c3ccccc3)no2)c2ccccc21	19	> 2000	–
CC(C)(C)c1ccc(C(=O)NCc2noc(-c3nn(CCn4ccnc4)c4ccccc34)n2)cc1	40	1.2	–
Cc1ccccc1C(=O)NCc1noc(-c2c3ccccc3nn2CCn2ccnc2)n1	62	2.9	–
NCc1noc(-c2c3ccccc3nn2CCc2cccs2)n1	36	0.6	–
Cc1cccc(C(=O)NCc2noc(-c3c4ccccc4nn3CCn3ccnc3)n2)c1	41	2.5	–
O=C(NCc1noc(-c2c3ccccc3nn2CCn2ccnc2)n1)c1ccc(Cl)cc1	42	2.2	–
NCc1noc(-c2c3ccccc3nn2CCn2ccnc2)n1	8	14	metabolised at 40 min, 1 µM [4]: 57%
CC(C)(C)OC(=O)NCc1noc(-c2c3ccccc3nn2Cc2ccccn2)n1	42	23	–
COc1cccc(C(=O)NCc2noc(-c3c4ccccc4nn3CCn3ccnc3)n2)c1	63	5	–
Cc1oncc1Cn1nc(-c2nc(CNC(=O)OC(C)(C)C)no2)c2ccccc21	39	339	–
CC(C)(C)OC(=O)NCc1noc(-c2nn(CCn3ccnc3)c3ccccc23)n1	56	7.4	–
O=C(NCc1noc(-c2c3ccccc3nn2CCn2ccnc2)n1)c1ccc2c(c1)OCO2	27	5	–
NCc1noc(-c2nn(CCn3ccnc3)c3ccccc23)n1	-2	148	–
CC(C)(C)OC(=O)NCc1noc(-c2c3ccccc3nn2CCc2cccs2)n1	1	166	–
COc1ccc(C(=O)NCc2noc(-c3c4ccccc4nn3CCn3ccnc3)n2)cc1	55	6.2	–
O=C(NCc1noc(-c2c3ccccc3nn2Cc2ccccn2)n1)c1ccccc1	58	41	–

Structure (SMILES)	inhibition at 50 µM [2] [%]	IC50 [3] [µM]	further results
Cc1oncc1Cn1nc(-c2nc(CN)no2)c2ccccc21	19	15	–
NCc1noc(-c2nn(-c3ccccn3)c3ccccc23)n1	-11	32	–
CC(=O)Nc1ccc(C(=O)NCc2noc(-c3c4ccccc4nn3CCn3ccnc3)n2)cc1	-14	59	metabolised at 40 min, 1 µM [4]: 45%
O=C(NCc1noc(-c2c3ccccc3nn2CCn2ccnc2)n1)c1ccc(OC(F)(F)F)cc1	31	0.7	–
NCc1noc(-c2c3ccccc3nn2Cc2ccccn2)n1	25	> 10000	–
COc1cccc(C(=O)NCc2noc(-c3c4ccccc4nn3CCn3ccnc3)n2)c1OC	88	5.8	EC50 [1]: 12.3 µM
O=C(NCc1noc(-c2c3ccccc3nn2CCn2ccnc2)n1)c1ccc2ccccc2c1	22	0.4	–
O=C(NCc1noc(-c2nn(CCn3ccnc3)c3ccccc23)n1)c1cccc2[nH]ccc12	52	13	–
COc1cccc(C(=O)NCc2noc(-c3nn(CCn4ccnc4)c4ccccc34)n2)c1OC	69	7.1	–
CC(C)(C)OC(=O)NCc1noc(-c2nn(Cc3ccc(-n4cccn4)cc3)c3ccccc23)n1	20	617	–
CC(C)(C)OC(=O)NCc1noc(-c2nn(-c3ccccn3)c3ccccc23)n1	18	74	–
CC(C)(C)OC(=O)NCc1noc(-c2c3ccccc3nn2CCn2ccnc2)n1	35	15.5	metabolised at 40 min, 1 µM [4]: 70%
O=C(NCc1noc(-c2nn(CCn3ccnc3)c3ccccc23)n1)c1cccc(OC(F)(F)F)c1	37	1.5	metabolised at 40 min, 1 µM [4]: 78%
O=S(=O)(NCc1noc(-c2nn(CCn3ccnc3)c3ccccc23)n1)c1ccc(OC(F)(F)F)cc1	0	4.9	–
CC(C)(C)c1ccc(S(=O)(=O)NCc2noc(-c3nn(CCn4ccnc4)c4ccccc34)n2)cc1	16	4.4	–
NCc1noc(-c2c3ccccc3nn2Cc2ccccc2)n1	57	–	–
O=C(NCc1noc(-c2c3ccccc3nn2CCc2cccs2)n1)c1ccccc1	-2	> 1000	–
CC(C)(C)OC(=O)NCc1noc(-c2nn(Cc3ccc4c(c3)OCO4)c3ccccc23)n1	-3	6	–
COc1ccc(C(=O)NCc2noc(-c3nn(CCn4ccnc4)c4ccccc34)n2)c(OC)c1OC	37	5.3	–
Cc1ccccc1S(=O)(=O)NCc1noc(-c2nn(CCn3ccnc3)c3ccccc23)n1	57	4.9	–
NCc1noc(-c2nn(Cc3ccc4c(c3)OCO4)c3ccccc23)n1	44	2.1	–
O=S(=O)(NCc1noc(-c2nn(CCn3ccnc3)c3ccccc23)n1)c1ccc(Cl)cc1	21	10	–
NCc1noc(-c2nn(Cc3ccccc3)c3ccccc23)n1	–	–	EC50 [1]: 35 µM
NCc1noc(-c2nn(Cc3ccc(-n4cccn4)cc3)c3ccccc23)n1	26	6.2	–
NC1=N[C@H](O)[C@H]2[C@H]3O[C@]4(O)O[C@@H]([C@@H](O)[C@@]2(N1)[C@@H]4O)[C@]3(O)CO	–	–	inhibition [7]: 100%
